Tm and folding enthalpy data for 38 sequences are collected here from the array DNA melting data of Ke et al. (doi:10.1101/2024.01.08.574731).

A short description of series [1]: melting temperature; fluorescence melt of hairpins on a sequencing array, two-state fit, raised by 9.35 °C to match UV melts. The settings on record: sodium 0.088 M. In a few lines: (§1)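 Melting temperature and folding enthalpy were derived from bootstrapped two-state fits. The fitted temperatures were raised by 9.35 °C to agree with UV melts, and four replicates were combined by inverse variance. The underlying data were Cy3 fluorescence images of library hairpins, with annealed Cy3 and quencher oligos, on a sequenced MiSeq flow cell in 50 mM Na-HEPES pH 8.0, 25 mM NaCl, taken in 2.5 °C steps up to 60 °C, normalised to pre-quench Cy3 and to control constructs.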

Series [2] in a line: folding enthalpy; higher = less favourable; fluorescence melt of hairpins on a sequencing array, two-state fit. The settings on record: sodium 0.088 M. In a few lines: as §1

Consider GATCACAGCCGTGATC ((((((....)))))), for which the Tm in series [1] was 57.8 °C. Also, the folding enthalpy in series [2] is -44.6 kcal/mol.
As to GATCACAGGAGTGATC ((((((....)))))), in series [1], the Tm stood at 54.8 °C. In addition, in series [2], the folding enthalpy was -38.2 kcal/mol.
The matching figures for GATCACAGGGTGATC ((((((...)))))): 61.2 °C and -36.8 kcal/mol.
Taken in the same sequence, the figures for GATCACATACGTGATC ((((((....)))))) were 57.4 °C and -41.2 kcal/mol.
The matching figures for GATCACATCGGTGATC ((((((....)))))): 57 °C and -39.6 kcal/mol.
As for GATCACATCGTGATC ((((((...)))))), the Tm in series [1] is 58.3 °C. In addition, the folding enthalpy in series [2] was -41 kcal/mol.
Taken in the same sequence, the figures for GATCACCAAAGTGATC ((((((....)))))) were 55.2 °C and -50.8 kcal/mol.
The matching figures for GATCACCAATGTGATC ((((((....)))))): 54.1 °C and -35.3 kcal/mol.
As to GATCACCACGGTGATC ((((((....)))))), the Tm in series [1] turned out to be 62.9 °C. Besides, in series [2], the folding enthalpy was -41.4 kcal/mol.
The matching figures for GATCACCAGAGTGATC ((((((....)))))): 57.2 °C and -40 kcal/mol.
As to GATCACCAGGTGATC ((((((...)))))), the Tm in series [1] turned out to be 54.8 °C. For the same sequence, the folding enthalpy in series [2] was -26.5 kcal/mol.
The matching figures for GATCACCAGTGTGATC ((((((....)))))): 53.3 °C and -47.5 kcal/mol.
The matching figures for GATCACCATGGTGATC ((((((....)))))): 63.8 °C and -43.6 kcal/mol.
Taken in the same sequence, the figures for GATCACCCCGGTGATC ((((((....)))))) were 59.8 °C and -36.8 kcal/mol.
For the sequence GATCACCCGGTGATC ((((((...)))))), in series [1], the Tm came to 56.3 °C. For the same sequence, the folding enthalpy in series [2] was -44.2 kcal/mol.
Taken in the same sequence, the figures for GATCACCCGTGTGATC ((((((....)))))) were 55.5 °C and -47.7 kcal/mol.
Taken in the same sequence, the figures for GATCACCGAAGTGATC ((((((....)))))) were 55.8 °C and -38.1 kcal/mol.
In the case of GATCACCGCCGTGATC ((((((....)))))), in series [1], the Tm worked out at 54.4 °C. Also, the folding enthalpy in series [2] is -48.4 kcal/mol.
Taken in the same sequence, the figures for GATCACCGGTGTGATC ((((((....)))))) were 54.8 °C and -38 kcal/mol.
In the case of GATCACCGTGGTGATC ((((((....)))))), the Tm in series [1] was 66.3 °C. The folding enthalpy in series [2] is -29.5 kcal/mol.
Taken in the same sequence, the figures for GATCACCGTGTGATC ((((((...)))))) were 58.3 °C and -42.3 kcal/mol.
With GATCACCTCGTGATC ((((((...)))))), the Tm in series [1] is 59.3 °C. Besides, in series [2], the folding enthalpy is -38.2 kcal/mol.
Regarding GATCACCTGCGTGATC ((((((....)))))), the Tm in series [1] worked out at 54.9 °C. In series [2], the folding enthalpy is -48.3 kcal/mol.
Taken in the same sequence, the figures for GATCACCTGGGTGATC ((((((....)))))) were 62.6 °C and -47.5 kcal/mol.
Consider GATCACCTGTGTGATC ((((((....)))))), for which the Tm in series [1] is 57 °C. In series [2], the folding enthalpy was -37.8 kcal/mol.
In the case of GATCACCTTGGTGATC ((((((....)))))), in series [1], the Tm stood at 67 °C. In addition, the folding enthalpy in series [2] was -37.2 kcal/mol.
As for GATCACGAAAGTGGAATC ((((((....)))..))), the Tm in series [1] stood at 32.1 °C. Besides, in series [2], the folding enthalpy is -10.3 kcal/mol.
Taken in the same sequence, the figures for GATCACGAAAGTGGCATC ((((((....)))..))) were 30.3 °C and -12.3 kcal/mol.
The matching figures for GATCACGAAAGTGGTATC ((((((....)))..))): 34.1 °C and -13.5 kcal/mol.
The matching figures for GATCACGAAAGTGTATC ((((((....))).))): 44 °C and -20.6 kcal/mol.
GATCACGAAAGTGTCATC ((((((....)))..))): in series [1], the Tm came out at 31.5 °C. Besides, in series [2], the folding enthalpy was -13.8 kcal/mol.
Taken in the same sequence, the figures for GATCACGACGTGATC ((((((...)))))) were 64.6 °C and -30.6 kcal/mol.
Consider GATCACGATGTGATC ((((((...)))))), for which the Tm in series [1] came out at 58.5 °C. Further, the folding enthalpy in series [2] was -30.8 kcal/mol.
The matching figures for GATCACGCGTGTGATC ((((((....)))))): 56.5 °C and -38.7 kcal/mol.
As for GATCACGCTTGTGATC ((((((....)))))), the Tm in series [1] amounted to 57.7 °C. Besides, the folding enthalpy in series [2] is -38 kcal/mol.
Taken in the same sequence, the figures for GATCACGGACGTGATC ((((((....)))))) were 67.2 °C and -37.7 kcal/mol.
Taken in the same sequence, the figures for GATCACGGAGGTGATC ((((((....)))))) were 64.3 °C and -37.9 kcal/mol.
Taken in the same sequence, the figures for GATCACGGCGTGATC ((((((...)))))) were 61.3 °C and -38 kcal/mol.
